Screening results: PubChem, SRMLSC
bCat KO growth – beta-catenin-lacking colon tumor cell growth suppression; HCT116 beta-catenin knockout viability, CellTiter-Glo, 60 h; stronger effect = lower value; actives 1.5% (n = 140,000); viability, % at 10 µM; AID 818;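 active means viability at or under a set limit, the compound median less 4 SD, cut at about 6% in these data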;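 further: 0% = Hyamine 1622 control at 20 µM and 100% = untreated cell control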
HCT116 PTEN-null – growth suppressors of cells with PTEN tumor suppressor deletion; HCT116 PTEN-null viability, CellTiter-Glo, 60 h; stronger effect = lower value; viability, % at 10 µM; actives 1.2% (n = 140,000); AID 827;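 active means viability at or below a set limit, 4 SD under the median of all tested compounds, cut at about 3.7% in these data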;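 further: PTEN knockout HCT116 line with beta catenin targeted HCT116 as companion control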
HUVEC prolif 384 – human endothelial cell proliferation inhibition; HUVEC proliferation, CellTiter-Glo luminescence, 72 h; stronger effect = lower value; actives 1.1% (n = 86,000); viability, % at 10 µM (by protocol);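 active means viability at or below 30%; inactive means viability above 30%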;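 further: 100% = median luminescence of DMSO-only cell control wells on each plate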
H69AR inhibit – blocks growth of human H69AR lung tumor cells. actives 6% (n = 85,000). H69AR lung tumor viability, ATP luminescence, 72 h; stronger effect = lower value. viability, % at 10 µM. AID 598;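 active means viability at or below 40%; inactive means viability above 40%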;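 further: multidrug resistant small cell line overexpressing MRP-1 efflux transporter; 100% = mean luminescence of untreated control wells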
Fibroblast inh – blocks proliferation of human lung fibroblasts | LL 47 human lung fibroblast viability, ATP luminescence; stronger effect = lower value | viability, % at 10 µM | actives 1.1% (n = 85,000);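 active means viability at or below 50% in the single dose screen; inactive means viability above 50%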;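 further: compound exposure lasted 72 h before the ATP readout; 100% = median luminescence of untreated cell-only wells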
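Material: human lung fibroblast line LL 47, low passage; Evaluation: viability percentage against median untreated-cell control; Buffer or medium: 15% FBS in IMEM; Incubation: 72 h compound exposure at 37 °C after overnight plating; Dosing: 0.1% DMSO in all compound wells; Measured by: CellTiter-Glo luminescence.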
Numbers without * were called inactive; · = not tested or not shown. Shown is part of a subset that was picked to be rich in hits.

SMILES	bCat KO growth	HCT116 PTEN-null	HUVEC prolif 384	H69AR inhibit	Fibroblast inh
CC(C)CN(C(=O)CSc1nn(-c2ccc(Cl)cc2)c(=S)s1)C1CCS(=O)(=O)C1 (stereo unspecified)	80	74	·	·	·
CCSC1(SCC)N=C(N)C2(C#N)C(c3ccccc3)NC3=C(CCC3)C12C#N (stereo unspecified)	76	89	97	78	97
COC(=O)CSC1=NS(=O)(=O)c2ccccc21	103	99	80	37*	69
C=CCS(=O)(=O)c1nc2ccccc2s1	11	24	81	1.1*	77
C=C(C)COc1ccc(-c2[nH]ncc2Oc2ccccc2OCC)c(O)c1	56	50	27*	·	56
CCn1c2ccccc2c2cc(Nc3cc(C)nc4ncnn34)ccc21	15	10	30*	31*	45*
COC(=O)Cn1c(=NC(=O)c2ccc(Cl)s2)sc2cc(F)ccc21	61	58	·	·	·
COc1ccc(-c2nc3ccc([N+](=O)[O-])cc3o2)cc1	41	28	·	·	·
CCCCOc1ccc(CN(C)c2ncnc(N)n2)cc1	55	60	78	35*	91
C=CCn1c(=O)/c(=C/c2cc(OC)c(OC)c(OC)c2)s/c1=C(/C#N)c1nc2ccccc2n1C	48	56	50	10*	55
COC(=O)CNC(c1ccccc1Cl)c1cc(Br)ccc1NS(=O)(=O)c1ccc(C)cc1 (stereo unspecified)	59	63	·	·	·
O=C(CNC(=O)c1ccc(Cl)cc1)NCCCn1ccnc1	107	99	98	85	93
CCOC(=O)CC1=C(C(=O)OCC)C(c2ccc(C)o2)C(C#N)=C(N)O1 (stereo unspecified)	86	96	108	103	94
Cc1ccc(S(=O)(=O)Nc2nc3ccccc3nc2NCc2ccco2)cc1	52	57	80	36*	82
Cc1ccc(Cn2nnc3c(=O)n(CC(=O)NCc4ccc5c(c4)OCO5)cnc32)cc1	86	81	67	39*	96
O=C(/C=C/c1cccc(Cl)c1)c1nc2ccccc2[nH]1	0.7*	1.0*	·	·	·
O=C(c1cc2ccccc2oc1=O)N(Cc1ccccc1)Cc1ccc2c(c1)OCO2	85	88	87	109	94
Cc1ccc(-c2csc3ncnc(Sc4nnc(CN5CCCCCC5=O)o4)c23)cc1	1.9*	1.7*	61	-0.2*	31*
CC(=O)N1N=C(c2ccc(C)o2)CC1c1ccc(Br)cc1 (stereo unspecified)	102	97	·	·	·
CCOC(=O)N1CCC(NC(=O)c2ccc3c(c2)N(Cc2ccc(F)cc2)CCS3)CC1	32	34	83	24*	98
COCCCNC(=O)c1c(N)n(/N=C/c2cccnc2)c2nc3ccccc3nc12	82	81	·	·	·
O=c1oc2cc(OCc3ccc(F)cc3F)ccc2cc1-c1ccc2ccccc2n1	85	97	·	·	·
O=C(CSc1cccc2cccnc12)N1CCCC1	8	8	64	0.0*	18*
O=C(c1cc([N+](=O)[O-])ccc1Cl)N1c2ccccc2Sc2ccccc21	75	75	·	·	·
CCOC(=O)c1nnn(-c2nonc2-n2cccc2)c1CN1CCC(C)CC1	63	63	109	85	92
SMILES	bCat KO growth	HCT116 PTEN-null	HUVEC prolif 384	H69AR inhibit	Fibroblast inh
C=CCn1c(SCC(=O)Nc2sccc2C(N)=O)nc2ccccc2c1=O	76	76	59	31*	88
Cc1ccc2c(c1)C(c1ccncc1)=NNC(c1ccc(C(C)C)cc1)=N2	86	72	·	·	·
CC1(C)CC(=O)C(C2(O)C(=O)N(Cc3ccccc3)c3ccccc32)CO1 (stereo unspecified)	14	12	76	17*	97
COc1ccc2[nH]c(=O)c(CN(C3CCCCC3)C(c3nnnn3Cc3ccco3)C(C)C)cc2c1 (stereo unspecified)	50	47	56	96	39*
O=C(Nc1ccccc1)Nc1ccc(S(=O)(=O)N2CCCCC2)cc1	59	33	48	13*	93
COc1ccc(-c2[nH]ncc2-c2ccc3c(c2)OCCO3)c(O)c1	86	80	·	·	·
CC1=C(C(=O)OCc2ccc3c(c2)OCO3)C(c2ccccc2)NC(=O)N1 (stereo unspecified)	24	23	26*	23*	82
CC1=NC(=O)C(N=Nc2cccc3ccccc23)N1c1ccccc1 (stereo unspecified)	·	·	94	85	96
CCc1c(C)c(C#N)c2nc3ccccc3n2c1NCCN(C)C	89	102	103	50	104
O=C(Nc1ncc(S(=O)(=O)c2ccc([N+](=O)[O-])cc2)s1)c1cccc2ccccc12	43	40	·	·	·
O=C(CSc1ccc(-c2ccc(Cl)cc2)nn1)Nc1ccc2c(c1)OCCO2	83	88	·	·	·
Cc1ccc(-c2cc(C(F)F)n3ncc(C(=O)N4CCN(c5cccc(C)c5C)CC4)c3n2)cc1	3.2*	8	81	81	101
O=C(c1cc2c(s1)CCCC2)N1CCN(Cc2ccc3c(c2)OCO3)CC1	73	79	82	89	98
COc1ccc(-c2[nH]c(-c3ccc4c(c3)OCO4)nc2-c2ccccc2)cc1	1.3*	1.4*	·	·	·
Nc1nc(Cl)cc(N2CCOCC2)n1	91	94	·	·	·
CCN(CC)c1ccc(-c2nnc(SCC(=O)Nc3ccccc3C#N)n2-c2ccccc2)cc1	57	56	72	47	73
O=C(NCC1CCCO1)C1CCN(S(=O)(=O)Cc2ccccc2)CC1 (stereo unspecified)	93	94	96	102	104
C=CCn1c(COc2ccccc2F)nnc1SCCN1C(=O)c2ccccc2C1=O	95	98	·	·	·
COC1=C(c2ccccc2)C(=O)c2ccccc2C1=O	1.9*	2.0*	·	·	·
Cc1c(C(=O)Nc2ccc(F)cc2)oc2ccc(S(=O)(=O)N3CCC4(CC3)OCCO4)cc12	47	39	67	33*	90
N#C/C(=C\c1cccc(Oc2ccc(C(F)(F)F)cc2[N+](=O)[O-])c1)c1nc2ccccc2[nH]1	85	88	·	·	·
COc1cccc(N(C(=O)CS(=O)CC(=O)Nc2ccc(F)cc2)C(C(=O)NC2CCCCC2)c2cccs2)c1 (stereo unspecified)	82	83	·	·	·
CCC(/C=C1\Sc2ccc(OC)cc2N1CCO)=C\c1sc2ccc(OC)cc2[n+]1CCO	2.5*	0.9*	·	·	·
Cc1ccc(OCC(O)Cn2c(=N)n(Cc3ccccc3)c3ccccc32)cc1 (stereo unspecified)	1.4*	1.6*	6.5*	88	1.9*
N#Cc1ccc(/C=C/C(=O)c2ccco2)cc1	2.3*	1.6*	·	·	·
SMILES	bCat KO growth	HCT116 PTEN-null	HUVEC prolif 384	H69AR inhibit	Fibroblast inh
COCCn1c(=O)[nH]c(=O)c2c(C(F)(F)F)cc(-c3cccs3)nc21	88	77	·	·	·
COc1ccc(CC(=O)Nc2ccc(-c3noc(-c4cc(OC)c(OC)c(OC)c4)n3)cc2)cc1	72	65	57	21*	98
Cc1cc(-c2nnc3n2N=C(c2ccc(-c4ccccc4)cc2)CS3)n[nH]1	19	3.1*	28*	3.9*	60
CCCCNC(=O)CCn1c(=O)c2ccccc2n(Cc2ccc(Cl)cc2)c1=O	23	11	·	·	·
COc1ccc(NC(=O)c2nc[nH]c2C(=O)Nc2ccccc2C)cc1	17	16	53	20*	66
c1ccc2c(c1)oc1c(Nc3ccc(CN4CCOCC4)cc3)ncnc12	23	22	5.4*	3.5*	98
Cc1cccc2sc(NNC(=O)c3cc(-c4cccs4)nc4ccccc34)nc12	2.3*	6	·	·	·
